Ba/F3 V617F tox: lowers viability of Ba/F3 cells expressing EpoR and JAK2V617F | 220,000 tested, 1.1% active | ATP luminescence | inhibition, % at 5.6 µM | AID 1446;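 active means inhibition above the campaign mean plus 3 SD over all tested compounds, cut at about 24% in these data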;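 further: cytokine-independent growth of Ba/F3 cells driven by EpoR plus mutant JAK2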
APP 5UTR inh: APP translation inhibition. SH-SY5Y APP 5'UTR-luciferase reporter, luminescence. inhibition, % at 2 µM. 190,000 tested, 0.82% active. AID 1285;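 active means inhibition above a set limit, derived from the sample mean plus 3 SD, cut at about 45% in these data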
IEC-6 tox: counter-screen for KLF5 inhibitors: cytotoxicity in IEC-6 cells | IEC-6 cytotoxicity, luminescence viability | inhibition, % at 5 µM | 290,000 tested, 0.78% active | AID 1825
b-catenin transl: alters nuclear translocation of beta-catenin in HeLa cells. immunofluorescence imaging. nuclear translocation activity, % at 5 µM. 190,000 tested, 0.3% active. AID 1665;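 active means nuclear translocation activity above 50% at 5 µM, with a well cell count of 50 or more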;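 further: per-cell ratio of nuclear to cytoplasmic median beta-catenin stain intensity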
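Test system: human HeLa cells, native beta-catenin. Compound dosing: 5 µM primary single dose, 0.1% DMSO, 0.02–20 µM confirmation series. Incubation: compound exposure 24 h at 37°C. Detection: beta-catenin immunostaining with DAPI counterstain, 20x imaging, 6 fields/well. Read-out basis: Nuclear/cytoplasmic beta-catenin signal ratio, % activation.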
BaF3 parental: counter-screen for JAK2V617F inhibitors: parental Ba/F3 viability inhibitors. CellTiter-Glo ATP luminescence. inhibition, % at 5.6 µM. 220,000 tested, 1.1% active;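 active means inhibition above a per-campaign cutoff, the mean inhibition of all tested compounds plus 3 SD, cut at about 27% in these data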
MT stabilizer: stabilizes microtubules in HeLa cells; % tubulin-high responders, % at 10 µM; HeLa tubulin immunostaining HCS, 24 h; share of cells brighter than vehicle mean+2SD; 200,000 tested, 0.83% active;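 active means plate Z-score above 3 for both tubulin-high and condensed-nucleus cell shares, with cell loss under 80%, at 10 µM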;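 further: anti alpha tubulin signal scored within the nucleus-defined area of each cell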
IEC-6 cytotox cf: confirmation of cytotoxic compounds in rat IEC-6 intestinal epithelial cells; inhibition, % at 5 µM; IEC-6 rat intestinal epithelial viability, luminescence; 1,900 tested, 63% active; shares compounds with IEC-6 tox
Numbers stand for hits; . = inactive; / = not tested or not shown. Rows were chosen to be rich in hits. Some 2.2% of all compounds tested hit in one or more screens of this group. Unless noted, no stated cut-off is given here; in the data, active means inhibition above about 22%; inactive means the rest.

SMILES	Ba/F3 V617F tox	APP 5UTR inh	IEC-6 tox	b-catenin transl	BaF3 parental	MT stabilizer	IEC-6 cytotox cf
O=C(N/N=C/c1ccc2c(c1)OCO2)c1cccc2ccccc12	/	/	28	/	/	/	25
NC(CCCCCP(=O)(c1ccccc1)c1ccccc1)C(=O)O (stereo not given)	.	/	.	.	.	/	/
N#Cc1c(NC(=O)/C=C/c2ccco2)sc2c1CCCC2	91	93	93	106	90	.	78
N/C(=N\c1nc2c(c(=O)[nH]1)CCCC2)Nc1ccccc1	.	.	.	.	.	.	/
CCOC(=O)C1CCCN(Cc2nc(C3CC3)no2)C1 (stereo not given)	.	/	.	.	.	/	/
CCn1c(SCC(=O)Nc2cc(C)on2)nc2c(c1=O)SCC2	/	/	.	/	/	/	/
O=C(O)c1nn(Cc2csc(-c3ccccc3)n2)c(=O)c2ccccc12	/	/	.	/	/	/	/
COc1ccc(N2CCN(CCCn3c(=S)[nH]c4ncccc4c3=O)CC2)cc1	.	.	30	/	.	.	.
COc1ccc(C(C(=O)NC2CCCCC2)N(C(=O)c2ccco2)c2ccccc2C(C)=O)cc1OC (stereo not given)	/	/	.	/	/	/	/
CCc1nnc(NC(=O)c2nc(S(=O)(=O)Cc3ccccc3)ncc2Cl)s1	/	/	34	/	/	/	.
CC(=O)c1c2c3c(c(Br)ccc3n(C)c1=O)C(=O)c1ccccc1-2	/	/	44	/	/	/	.
O=C(N/N=C/c1ccccc1)C1CCCN1C(=O)c1cc([N+](=O)[O-])cc([N+](=O)[O-])c1 (stereo not given)	/	/	.	/	/	/	/
Cc1ccc(NC(=O)N2CCCCCC2)c(C)c1	/	/	.	/	/	/	/
Nc1ccc(C(=O)n2c3ccccc3c3ccccc32)cc1	68	94	83	/	73	45	58
CCc1nnc(NC(=O)c2nc(S(=O)(=O)Cc3ccc(C)cc3)ncc2Cl)s1	/	/	50	/	/	/	.
COc1cccc(N2C(N)=NC(N)=NC2(C)C)c1	95	.	54	.	93	.	42
Cc1cc(=O)[nH]c(N/N=C/c2ccccc2C(F)(F)F)n1	.	.	.	.	.	.	/
CCOC(=O)c1ccc(NC(=O)Nc2ccon2)cc1	88	/	87	93	88	/	65
CCOC(=O)C1CCCN(C(=O)c2ccc3nc(-c4cccc(OC)c4)oc3c2)C1 (stereo not given)	/	/	30	/	/	/	.
O=C1N/C(=N\N=C\c2cccs2)SC1Cc1ccc(Cl)cc1Cl (stereo not given)	.	.	.	.	.	.	/
C=Cc1ccc(Cn2c(=O)n(C)c(=O)c3sccc32)cc1	/	/	.	/	/	/	/
COc1cccc2c1O/C(=N\O)C(C(=O)Nc1ccc(C)cc1)C2 (stereo not given)	/	/	52	/	/	/	33
O=C(Nc1ccc2oc(-c3cccnc3)nc2c1)c1ccc(Br)o1	.	.	.	.	.	.	/
c1ccc(C2=Nn3c(nnc3-c3n[nH]c4c3CCC4)SC2)cc1	.	.	.	.	.	.	/
COc1ccc(C2c3cc(OC)c(OC)cc3CCN2S(C)(=O)=O)cc1OC (stereo not given)	75	.	36	.	58	.	.
SMILES	Ba/F3 V617F tox	APP 5UTR inh	IEC-6 tox	b-catenin transl	BaF3 parental	MT stabilizer	IEC-6 cytotox cf
COc1ccc(N(CC(=O)Nc2cc(Cl)ccc2C)S(=O)(=O)c2c(C)n[nH]c2C)cc1	/	/	38	/	/	/	.
CCOC(=O)Nc1ccc2nc(Sc3ccc(Cl)cc3)sc2c1	.	/	38	.	.	/	24
COc1ccc(COc2cc(-c3cccc(OC)c3)nc3ccc(NC(=O)c4ccc(C)cc4)cc23)cc1	.	.	.	/	.	.	/
CCN(CC)Cc1c(O)ccc2c(-c3ccccc3)cc(=O)oc12	.	.	.	.	.	.	/
Cc1c(NC(=O)CC(=O)Nc2c(C)n(C)n(-c3ccccc3)c2=O)c(=O)n(-c2ccccc2)n1C	.	.	.	.	.	.	/
O=C(NCC1(O)CCCCC1)C1CCC(=O)N(Cc2cccc(C(F)(F)F)c2)C1 (stereo not given)	/	/	.	/	/	/	/
CCOC(=O)COc1ccc(S(=O)(=O)Nc2ccc3c(c2)OCCO3)cc1	.	.	.	/	.	.	/
CCN1CCc2c(sc(NC(=O)c3ccc4ccccc4c3)c2C(N)=O)C1	/	/	45	/	/	/	.
Cc1c(C)c(C)c(C(=O)c2ccc(NC(=O)c3ccccc3C(=O)O)cc2)c(C)c1C	/	/	.	/	/	/	/
COc1cc(C(=O)Nc2ccc3c(c2)nc(C)n3C)cc(OC)c1OC	/	/	30	/	/	/	.
Cc1cccc(/C=C/C(=O)c2ccc(NC3=NCCCS3)cc2)c1	.	.	.	.	.	.	/
Cc1ccn2cc(-c3ccc(O)c(O)c3)nc2c1	/	/	23	/	/	/	.
CCC(C)n1c(SCC(=O)NC(=O)c2cccn2C)nc2ccccc2c1=O (stereo not given)	.	.	33	.	.	.	29
CCc1ccc(/C=N/NC(=O)c2cc(-c3ccccc3OC)nc3ccccc23)s1	.	/	.	.	.	.	/
Oc1ccc(N2CCN(c3nnnn3-c3ccccc3)CC2)cc1	.	.	.	.	.	.	/
CN1CCN(C(c2ccc(C(F)(F)F)cc2)c2ccc3cccnc3c2O)CC1 (stereo not given)	/	/	.	/	/	/	/
COc1cccc2cc(C(=O)OCc3ccccc3)c(=O)oc12	/	/	.	/	/	/	/
O=C(CCn1cncn1)N1CCCC(N2CCN(c3cccc(C(F)(F)F)c3)CC2)C1 (stereo not given)	/	/	.	/	/	/	/
O=c1[nH]n(Cc2ccccc2)c(=O)c2ccccc12	.	.	31	.	.	.	38
Cc1cc(C(=O)NNc2ccc(F)cc2F)no1	.	/	32	.	.	/	.
Cn1c(=O)c2c(nc(NCC3CCCC(CN)C3)n2Cc2ccc(Cl)cc2Cl)n(C)c1=O (stereo not given)	/	/	60	/	/	/	39
Cc1ccc(CN2CCNC(=O)C2CC(=O)NCc2cc(C)n(C)n2)cc1 (stereo not given)	/	/	.	/	/	/	/
Cc1ccc(C2CC(=O)Nc3c2ccc2ccccc32)cc1[N+](=O)[O-] (stereo not given)	.	.	.	.	.	.	/
COc1cccc(CNc2ccc3[nH]c(=O)[nH]c3c2)c1OCc1ccccc1F	/	/	.	/	/	/	/
O=C(N/N=C/c1ccccc1O)c1ccc2c(c1)OCO2	/	/	76	/	/	/	.
SMILES	Ba/F3 V617F tox	APP 5UTR inh	IEC-6 tox	b-catenin transl	BaF3 parental	MT stabilizer	IEC-6 cytotox cf
O=C(Nc1ccc(Cl)c(Cl)c1)Nc1ccon1	/	/	74	/	/	/	58
CCCC(=O)NC(c1ccccc1)c1ccc2cccnc2c1O (stereo not given)	/	/	42	/	/	/	66
COc1ccc(Cn2c(C3CC3)nc3ccc(NC(=O)c4cccnc4)cc3c2=O)cc1	/	/	37	/	/	/	.
O=C(C(Cl)Cl)N1c2ccccc2OCC1c1ccccc1 (stereo not given)	.	.	37	.	.	.	.
CCN1CCS/C1=C/C=C/C1=[N+](CC)CCS1	99	.	27	.	81	.	30
O=C(CCl)N1CCCC1c1ccc2c(c1)OCCO2 (stereo not given)	/	/	78	/	/	/	24
CCn1ncc(C2=NOC(C(=O)NCc3ccccc3)C2)c1C (stereo not given)	80	72	66	64	78	31	57
